# Results from ChEMBL document CHEMBL5576140, “Computational Design of Pore-Forming Peptides with Potent Antimicrobial and Anticancer Activities” (J Med Chem, 2024).
# pIC50: −log10 of the molar value. The source made the active and inactive calls. The calls are words filed in the database; no cut-off is given here.
# How the values were obtained:
# [1] = Hemolytic activity against human RBC incubated for 1 hr by microplate reader analysis; type: toxicity, cell-based, Erythrocyte; conditions: red blood cells (erythrocytes)
# How it was run: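 Human red blood cells exposed to peptides up to 50 μM; hemolysis measured, IC50 derived where reached.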
# SUD4 = test: Anti-cancer activity against human SU-DHL-4 cells incubated for 24 hrs by WST assay; type: functional, cell-based; conditions: SU-DHL-4, 24 h
# Escherichia coli [2] = test: Antimicrobial activity against Escherichia coli TOP10 incubated for 24 hrs by broth microdilution assay; type: functional
# Staphylococcus aureus [3] = test: Antimicrobial activity against Staphylococcus aureus NE1506 harboring single transposon insertion mutation in V8 protease at 30 uM incubated for 18 hrs relative to control; type: functional
# How it was run: (§1)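 CA-MRSA USA300 LAC derivative JE2 and single transposon insertion mutants derived from JE2, each lacking an extracellular protease gene, were exposed to peptides up to 30 μM. The read-out was percent growth inhibition. Peptides were dissolved in PBS, and tests were run in triplicate.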
# Staphylococcus aureus [4] = test: Antimicrobial activity against Staphylococcus aureus NE163 harboring single transposon insertion mutation in aureolysin at 30 uM incubated for 18 hrs relative to control; type: functional; how it was run: as §1
# Staphylococcus aureus [5] = test: Antimicrobial activity against Staphylococcus aureus NE934 harboring single transposon insertion mutation in staphopain B at 30 uM incubated for 18 hrs relative to control; type: functional; how it was run: as §1
# Staphylococcus aureus [6] = test: Antimicrobial activity against Staphylococcus aureus NE1740 harboring single transposon insertion mutation in staphopain A at 30 uM incubated for 18 hrs relative to control; type: functional; how it was run: as §1
# Staphylococcus carnosus = test: Antimicrobial activity against Staphylococcus carnosus CCM 4838T incubated for 24 hrs by broth microdilution assay; type: functional
# Pseudomonas aeruginosa [7] = test: Depolarization of cytoplasmic membrane in Pseudomonas aeruginosa PAO1 at MIC measured for 45 mins by DiSC3-(5) dye based assay; type: functional, organism-based
# How it was run: (§2)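 Bacteria loaded with membrane-potential dye DiSC3-(5), then treated with peptide at its MIC for the respective strain; depolarization read as rise in dye fluorescence; polymyxin B and levofloxacin as reference antibiotics.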
# [8] = Toxicity against reconstructed human skin model assessed as tissue viability at 50 uM incubated for 1 hr followed by compound washout measured after 42 hrs by MTT assay; type: tissue-based, Skin of body; conditions: read-out: Activity
# How it was run: (§3)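 Reconstructed human epidermis with stratum corneum, per OECD TG 439 skin irritation guideline. Tissues exposed 1 h to peptide at 50 μM, then 42 h post-treatment incubation. Viability read by MTT. Controls were SDS and melittin.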
# [9] = Stability in human serum assessed as half life at 10 mg/ml by UPLC-MS analysis; type: ADME, cell-free
# How it was run: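 Peptides dissolved in PBS and incubated in 25% human serum. Intact peptide remaining followed over time to at least 6 h; half-life taken as time to 50% stability.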
# Escherichia coli [10] = test: Induction of outer membrane permeabilization in Escherichia coli ATCC 11775 measured for 20 mins by NPN uptake assay; type: functional, organism-based
# Acinetobacter baumannii [11] = test: Depolarization of cytoplasmic membrane in Acinetobacter baumannii ATCC 19606 at MIC measured for 45 mins by DiSC3-(5) dye based assay; type: functional, organism-based; how it was run: as §2
# Staphylococcus aureus [12] = test: Depolarization of cytoplasmic membrane in Staphylococcus aureus ATCC 12600 at MIC measured for 45 mins by DiSC3-(5) dye based assay; type: functional, organism-based; how it was run: as §2
# [13] = Toxicity against reconstructed human skin model assessed as irritation at 50 uM incubated for 1 hr followed by compound washout measured after 42 hrs by MTT assay; type: tissue-based, Skin of body; how it was run: as §3
# Pseudomonas aeruginosa [14] = test: Induction of outer membrane permeabilization in Pseudomonas aeruginosa PAO1 measured for 20 mins by NPN uptake assay; type: functional, organism-based
# How it was run: (§4)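 Outer-membrane permeabilization of Gram-negative bacteria read as rise in fluorescence of the lipophilic dye NPN, which enters only when outer-membrane integrity is compromised. Peptides applied at their MIC against the respective strain; polymyxin B and levofloxacin as reference antibiotics. Triplicates.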
# Escherichia coli [15] = test: Depolarization of cytoplasmic membrane in Escherichia coli ATCC 11775 at MIC measured for 45 mins by DiSC3-(5) dye based assay; type: functional, organism-based; how it was run: as §2
# Klebsiella pneumoniae [16] = test: Induction of outer membrane permeabilization in Klebsiella pneumoniae ATCC 13883 measured for 20 mins by NPN uptake assay; type: functional, organism-based; how it was run: as §4
# Klebsiella pneumoniae [17] = test: Depolarization of cytoplasmic membrane in Klebsiella pneumoniae ATCC 13883 at MIC measured for 45 mins by DiSC3-(5) dye based assay; type: functional, organism-based; how it was run: as §2
# [18] = Toxicity in neutropenic CD-1 mouse deep thigh infection model infected with Acinetobacter baumannii ATCC 19606 assessed as body weight change at 0.18 mg/kg, ip measured after 4 days; type: organism-based; conditions: in vivo, 96 h, time 4 day
# How it was run: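 Neutropenic mice infected intramuscularly in the right thigh with 10⁶ cells per mL of A. baumannii ATCC 19606. […] Body weight monitored for toxicity. Euthanasia 4 days post-infection (day 8). n = 6 per group, from three inocula.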
# Acinetobacter baumannii [19] = test: Induction of outer membrane permeabilization in Acinetobacter baumannii ATCC 19606 measured for 20 mins by NPN uptake assay; type: functional, organism-based
# Acinetobacter baumannii [20] = test: Anti-infective activity against Acinetobacter baumannii ATCC 19606 infected in neutropenic CD-1 mouse deep thigh infection model assessed as reduction in bacterial load at 0.18 mg/kg, ip measured after 4 days; type: functional, organism-based; conditions: time 4.0 day
# How it was run: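 Neutropenic mice infected intramuscularly in right thigh with 10⁶ cells per mL A. baumannii ATCC 19606; single intraperitoneal peptide dose at 10× MIC; bacterial load determined 4 days after treatment (euthanized day 8); n = 6 per group from three inocula; one-way ANOVA with Dunnett's test versus untreated.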
# Enterococcus faecium = test: Depolarization of cytoplasmic membrane in Enterococcus faecium ATCC 700221 at MIC measured for 45 mins by DiSC3-(5) dye based assay; type: functional, organism-based; how it was run: as §2
compound,measurement,setting,value
CC1(C)S[C@@H]2[C@H](NC(=O)[C@H](N)c3ccccc3)C(=O)N2[C@H]1C(=O)O [AMPICILLIN],IC50 at 1 h,[1],0.9 µM
CC[C@H](C)[C@H](NC(=O)CN)C(=O)NCC(=O)N[C@@H](C)C(=O)N[C@H](C(=O)N[C@@H](CC(C)C)C(=O)N[C@@H](CCCCN)C(=O)N[C@H](C(=O)N[C@@H](CC(C)C)C(=O)N[C@H](C(=O)N[C@H](C(=O)NCC(=O)N[C@@H](CC(C)C)C(=O)N1CCC[C@H]1C(=O)N[C@@H](C)C(=O)N[C@@H](CC(C)C)C(=O)N[C@H](C(=O)N[C@@H](CO)C(=O)N[C@@H](Cc1c[nH]c2ccccc12)C(=O)N[C@H](C(=O)N[C@@H](CCCCN)C(=O)N[C@@H](CCCNC(=N)N)C(=O)N[C@@H](CCCCN)C(=O)N[C@@H](CCCNC(=N)N)C(=O)N[C@@H](CCC(N)=O)C(=O)N[C@@H](CCC(N)=O)C(N)=O)[C@@H](C)CC)[C@@H](C)CC)[C@@H](C)O)[C@@H](C)O)C(C)C)C(C)C [MELITTIN],pIC50,SUD4,≥ 5.30
H-KKKKAKKAAKKAFQFANQADNQAQDAKQNK-NH2,MIC,Escherichia coli [2],> 50 µM
same,inhibition at 30 µM,Staphylococcus aureus [3],< 45%
same,inhibition at 30 µM,Staphylococcus aureus [4],< 45%
same,inhibition at 30 µM,Staphylococcus aureus [5],< 45%
same,inhibition at 30 µM,Staphylococcus aureus [6],< 45%
same,MIC,Staphylococcus carnosus,> 50 µM
H-KKKKIKKIIKKIFQFINQIDNQIQDIKQNK-NH2,inhibition at 30 µM,Staphylococcus aureus [3],< 45%
same,inhibition at 30 µM,Staphylococcus aureus [4],< 45%
same,inhibition at 30 µM,Staphylococcus aureus [5],< 45%
same,inhibition at 30 µM,Staphylococcus aureus [6],< 45%
same,MIC,Staphylococcus carnosus,> 50 µM
H-KKKKKLKKILKKLFQFINQLDNQLQDIKKKKK-OH,Activity,Pseudomonas aeruginosa [7],Active
same,"viability at 1 h, 50 µM",[8],100%
same,half-life at 10 mg/ml,[9],> 6 h
same,Activity,Escherichia coli [10],Active
same,Activity,Acinetobacter baumannii [11],Active
same,Activity,Staphylococcus aureus [12],Active
same,inhibition at 30 µM,Staphylococcus aureus [3],< 45%
same,Activity,[13],Non-Toxic
same,Activity,Pseudomonas aeruginosa [14],Active
same,inhibition at 30 µM,Staphylococcus aureus [4],< 45%
same,Activity,Escherichia coli [15],Active
same,Activity,Klebsiella pneumoniae [16],Active
same,Activity,Klebsiella pneumoniae [17],Active
same,inhibition at 30 µM,Staphylococcus aureus [5],< 45%
same,Activity,[18],Non-Toxic
same,inhibition at 30 µM,Staphylococcus aureus [6],< 45%
same,IC50 at 1 h,[1],> 50 µM
same,Activity,Acinetobacter baumannii [19],inactive
same,Activity,Acinetobacter baumannii [20],inactive
same,Activity,Enterococcus faecium,Active
